Results collected from several papers.
Compare with care: the assays were run in different laboratories.

SMILES | tested on | assay | system | conditions | measurement | result
CC(=O)Oc1ccc(C=CC(=O)O)cc1OC(C)=O | HaCaT | cell growth or viability, MTT | – | 24 h | CC50 | > 250 µM
CC(C)CC(=O)OC[C@H]1O[C@@](C#N)(c2ccc3c(N)ncnn23)[C@H](O)[C@@H]1O | – | metabolic stability | dog, plasma | 5 µM | half-life | > 3.1 h
Cc1ccc2cc(N3CCC4(O)C(=O)c5cc(C)c(C)cc5N=C34)ccc2n1 (centres unmarked) | – | general toxicity | rat | intravenous, multiple doses | NOAEL | ≥ 20 mg/kg
CC(=O)c1c(C)c2cnc(Nc3ccc(C4CCN(CCS(C)(=O)=O)CC4)cn3)nc2n(C2CCCC2)c1=O | – | metabolic stability | dog, liver S9 | – | half-life | 1.72 h
COc1cc(C2C3=C(COC3=O)N(CCO)c3cc4c(cc32)CCC4)cc(OC)c1OC (centres unmarked) | – | general toxicity | female Sprague-Dawley rat | intraperitoneal, single dose | MTD | ≥ 400 mg/kg
Cc1ncc2n1-c1ccc(Cl)cc1C(c1ccccc1F)=NC2 | – | metabolic stability | dog, hepatocytes | – | half-life | 0.616 h
O=C(O)CCCOc1ccc(F)cc1-c1cc(-c2ccccc2C(F)(F)F)n(-c2ccccc2)n1 | – | general toxicity | rat | intravenous, 25 µg/kg, single dose | NOAEL | ≥ 0.025 mg/kg
COC(=O)C=Cc1ccc(OC(C)=O)c(OC(C)=O)c1 | HaCaT | cell growth or viability, MTT | – | 24 h | CC50 | 201 µM
